We go through 23 molecules from ChEMBL document CHEMBL1649382, “Synthesis and in vitro anticancer evaluation of some novel hexahydroquinoline derivatives having a benzenesulfonamide moiety” (Eur J Med Chem, 2011).

Values after ≈ are worked out from the molar mass of the structure shown. Where only a bound is given, the exact number is not on record here.

A short description of test [1]: Cytotoxicity against mouse EAC assessed as non-viable cells at 100 ug/ml after 2 hrs by trypan blue exclusion test. The test is classed as functional, Ehrlich. The method in brief: (§1)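 Mouse EAC cells came from ascitic fluid by needle aspiration, at 2.5×10^6 per mL in RPMI-1640. Each tube held 0.8 mL medium (glutamine, fetal calf serum, streptomycin, penicillin), 0.1 mL compound dissolved in DMSO (stock 10–100 µg per mL) and 0.1 mL of cells, at 37 °C for 2 h. Trypan blue staining gave the percentage of non-viable cells, as the mean of three experiments ± SD.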

Test [2] can be described thus: Cytotoxicity against mouse EAC assessed as non-viable cells at 25 ug/ml after 2 hrs by trypan blue exclusion test. It counts as functional, Ehrlich. A digest of the protocol: as §1
Test [3] is described as follows: Cytotoxicity against mouse EAC assessed as non-viable cells after 2 hrs by trypan blue exclusion test. The test is classed as functional, cell-based. To be noted: Ehrlich. The method in brief: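 EAC cells were aspirated from the ascitic fluid of preinoculated mice and suspended in RPMI-1640 at 2.5×10^6 per mL. Each tube held 0.8 mL supplemented medium, 0.1 mL of a DMSO solution (100, 50, 25 or 10 µg per mL DMSO) and 0.1 mL of cells, incubated 2 h at 37 °C. Non-viable cells were counted by trypan blue. The survival-versus-concentration curve gave IC50, the concentration causing 50% mortality.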

A short description of test [4]: Cytotoxicity against mouse EAC assessed as non-viable cells at 50 ug/ml after 2 hrs by trypan blue exclusion test. It counts as functional, Ehrlich. The method in brief:
as §1

Test [5] can be described thus: Cytotoxicity against mouse EAC assessed as non-viable cells at 10 ug/ml after 2 hrs by trypan blue exclusion test. It counts as functional, Ehrlich. The method in brief: as §1

As usually defined, the IC50 is the concentration that gives 50% inhibition. As to `CC(Cl)CC(=O)NC1=C(C#N)C(c2ccc(Cl)cc2Cl)C2=C(CCCC2=O)N1c1ccc(S(N)(=O)=O)cc1` (stereo not given), the Activity was 60% in test [1], 50% in test [2], 55% in test [4] and 20% in test [5]. Moreover, the IC50 in test [3] amounted to 25 µg/mL (≈ 42.1 µM).
On the same counts, the results for `N#CC1=C(NC(=O)C2CC2)N(c2ccc(S(N)(=O)=O)cc2)C2=C(C(=O)CCC2)C1c1ccc(Cl)cc1Cl` (stereo not given) are 60%, 40%, 40%, 20% and 75 µg/mL (≈ 135 µM).
On the same counts, the results for `N#CC1=C(NC(=O)c2ccccc2)N(c2ccc(S(N)(=O)=O)cc2)C2=C(C(=O)CCC2)C1c1ccc(Cl)cc1Cl` (stereo not given) are 75%, 60%, 70%, 50% and 10 µg/mL (≈ 16.8 µM).
Taken in the same sequence, the figures for `Cc1ccc(C(=O)NC2=C(C#N)C(c3ccc(Cl)cc3Cl)C3=C(CCCC3=O)N2c2ccc(S(N)(=O)=O)cc2)cc1` (stereo not given) were 40%, 30%, 40%, 20% and greater than 100 µg/mL.
In the case of `N#CC1=C(NC(=O)/C=C/c2ccccc2)N(c2ccc(S(N)(=O)=O)cc2)C2=C(C(=O)CCC2)C1c1ccc(Cl)cc1Cl` (stereo not given), the Activity came out at 45% in test [1], 30% in test [2], 40% in test [4] and 30% in test [5]. In test [3], the IC50 was greater than 100 µg/mL.
With `N#CC1=C(NC(=O)c2ccc([N+](=O)[O-])cc2)N(c2ccc(S(N)(=O)=O)cc2)C2=C(C(=O)CCC2)C1c1ccc(Cl)cc1Cl` (stereo not given), the Activity in test [1] was determined as 70%; in test [2], 40%; in test [4], 50%; in test [5], 40%. For the same molecule, in test [3], the IC50 was 50 µg/mL (≈ 78.3 µM).
With `COc1cc(C(=O)NC2=C(C#N)C(c3ccc(Cl)cc3Cl)C3=C(CCCC3=O)N2c2ccc(S(N)(=O)=O)cc2)cc(OC)c1OC` (stereo not given), the Activity in test [1] came to 95%; in test [2] it was 20%; in test [4] it was 95%; in test [5], 0%. Besides, in test [3], the IC50 worked out at 60 µg/mL (≈ 87.8 µM).
`CC(Cl)Cc1nc2c(c(=O)[nH]1)C(c1ccc(Cl)cc1Cl)C1=C(CCCC1=O)N2c1ccc(S(N)(=O)=O)cc1` (stereo not given): the Activity in test [1] was 60%; in test [2], 40%; in test [4] it was 40%; in test [5] it was 30%. Also, the half-maximal inhibitory concentration (IC50) in test [3] is greater than 100 µg/mL.
For `NS(=O)(=O)c1ccc(N2C3=C(C(=O)CCC3)C(c3ccc(Cl)cc3Cl)c3c2nc(C2CC2)[nH]c3=O)cc1` (stereo not given), the Activity stood at 60% in test [1], 44% in test [2], 52% in test [4] and 27% in test [5]. For the same molecule, in test [3], the IC50 came out at 56 µg/mL (≈ 100 µM).
On the same counts, the results for `NS(=O)(=O)c1ccc(N2C3=C(C(=O)CCC3)C(c3ccc(Cl)cc3Cl)c3c2nc(-c2ccccc2)[nH]c3=O)cc1` (stereo not given) are 60%, 0%, 10%, 0% and greater than 100 µg/mL.
Taken in the same sequence, the figures for `Cc1ccc(-c2nc3c(c(=O)[nH]2)C(c2ccc(Cl)cc2Cl)C2=C(CCCC2=O)N3c2ccc(S(N)(=O)=O)cc2)cc1` (stereo not given) were 60%, 55%, 55%, 30% and 28 µg/mL (≈ 46.1 µM).
`NS(=O)(=O)c1ccc(N2C3=C(C(=O)CCC3)C(c3ccc(Cl)cc3Cl)c3c2nc(-c2ccc(Br)cc2)[nH]c3=O)cc1` (stereo not given): the Activity was found to be 100% in test [1], 50% in test [2], 60% in test [4] and 20% in test [5]. Further, the IC50 in test [3] came out at 25 µg/mL (≈ 37.2 µM).
Consider `NS(=O)(=O)c1ccc(N2C3=C(C(=O)CCC3)C(c3ccc(Cl)cc3Cl)c3c2nc(CCl)[nH]c3=O)cc1` (stereo not given), for which the Activity in test [1] is 40%; in test [2] it was 30%; in test [4], 35%; in test [5], 30%. Further, in test [3], the half-maximal inhibitory concentration (IC50) is greater than 100 µg/mL.
Consider `NC(=O)C1=C(N)N(c2ccc(S(N)(=O)=O)cc2)C2=C(C(=O)CCC2)C1c1ccc(Cl)cc1Cl` (stereo not given), for which the Activity in test [1] was determined as 45%; in test [2], 30%; in test [4], 40%; in test [5], 30%. For the same molecule, the IC50 in test [3] is greater than 100 µg/mL.
`NC1=C(C(=O)O)C(c2ccc(Cl)cc2Cl)C2=C(CCCC2=O)N1c1ccc(S(N)(=O)=O)cc1` (stereo not given): the Activity in test [1] was 60%; in test [2] it was 0%; in test [4] it was 10%; in test [5], 0%. Besides, in test [3], the IC50 was greater than 100 µg/mL.
On to `CN(C)c1ccc(/C=N/C2=C(C#N)C(c3ccc(Cl)cc3Cl)C3=C(CCCC3=O)N2c2ccc(S(N)(=O)=O)cc2)cc1` (stereo not given), for which the Activity in test [1] was determined as 40%; in test [2], 30%; in test [4], 30%; in test [5], 10%. Further, the IC50 in test [3] is greater than 100 µg/mL.
On to `CN(C)c1ccc(/C=C/C=N/C2=C(C#N)C(c3ccc(Cl)cc3Cl)C3=C(CCCC3=O)N2c2ccc(S(N)(=O)=O)cc2)cc1` (stereo not given), for which the Activity amounted to 20% in test [1], 20% in test [2], 20% in test [4] and 10% in test [5]. Besides, the IC50 in test [3] was greater than 100 µg/mL.
With `N#CC1=C(/N=C/c2ccc([N+](=O)[O-])cc2[N+](=O)[O-])N(c2ccc(S(N)(=O)=O)cc2)C2=C(C(=O)CCC2)C1c1ccc(Cl)cc1Cl` (stereo not given), the Activity was found to be 20% in test [1], 20% in test [2], 20% in test [4] and 10% in test [5]. Besides, the IC50 in test [3] is greater than 100 µg/mL.
On to `CC(=O)CC(=O)NC1=C(C#N)C(c2ccc(Cl)cc2Cl)C2=C(CCCC2=O)N1c1ccc(S(N)(=O)=O)cc1` (stereo not given), for which the Activity is reported as 80% in test [1], 44% in test [2], 60% in test [4] and 40% in test [5]. Moreover, the IC50 in test [3] was determined as 64 µg/mL (≈ 112 µM).
Taken in the same sequence, the figures for `Cc1nc2c(c(=S)[nH]1)C(c1ccc(Cl)cc1Cl)C1=C(CCCC1=O)N2c1ccc(S(N)(=O)=O)cc1` (stereo not given) were 60%, 40%, 40%, 30% and greater than 100 µg/mL.
On the same counts, the results for `CCO/C=N/C1=C(C#N)C(c2ccc(Cl)cc2Cl)C2=C(CCCC2=O)N1c1ccc(S(N)(=O)=O)cc1` (stereo not given) are 40%, 30%, 35%, 30% and greater than 100 µg/mL.
For `N#CC1=C(N)N(c2ccc(S(N)(=O)=O)cc2)C2=C(C(=O)CCC2)C1c1ccc(Cl)cc1Cl` (stereo not given), the Activity in test [1] turned out to be 95%; in test [2], 50%; in test [4] it was 65%; in test [5] it was 40%. For the same molecule, the half-inhibitory concentration (IC50) in test [3] was determined as 25 µg/mL (≈ 51.1 µM).
With `COc1cccc2c1C(=O)c1c(O)c3c(c(O)c1C2=O)C[C@@](O)(C(=O)CO)C[C@@H]3O[C@H]1C[C@H](N)[C@H](O)[C@H](C)O1` [DOXORUBICIN], the Activity came out at 100% in test [1], 32% in test [2], 68% in test [4] and 19% in test [5]. Besides, the IC50 in test [3] was determined as 38 µg/mL (≈ 69.9 µM).
